Laboratory results from ChEMBL document CHEMBL1153713, “Effect of chirality of small molecule organofluorine inhibitors of amyloid self-assembly on inhibitor potency” (Bioorg Med Chem Lett, 2009).
The source made the active and inactive calls. The calls are words filed in the database; no cut-off is given here.

How the values were obtained:
[1] = Inhibition of amyloid beta (1 to 40) fibrillation by atomic force microscopy relative to control; conditions: concentration not given here
Outline: (§1)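 Aβ1-40 (100 μM in HEPES/NaCl/NaN3, pH 7.4) incubated with inhibitor (DMSO stock, 10:1 inhibitor:peptide) at 37°C with gentle shaking. Aliquots diluted in the same HEPES buffer, 2-5 μL spotted on freshly cleaved mica. Imaged by non-contact AFM over 10 μm2 scans and compared with inhibitor-free control.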

[2] = Inhibition of amyloid beta (1 to 40) fibrillation by atomic force microscopy; outline: as §1
[3] = Inhibition of amyloid beta (1 to 40) after 94 hrs by thioflavin-T assay relative to control
Outline: (§2)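 Synthetic Aβ1-40 dissolved in 100 mM NaOH (40 mg/ml), diluted to 100 μM final in 10 mM HEPES, 100 mM NaCl, 0.02% NaN3, pH 7.4; inhibitor added from DMSO at inhibitor/Aβ = 10. Incubated at 37°C, 77 rpm shaking, up to 140 h. Aliquots into 5 μM ThT in glycine-NaOH pH 8.5; ex 430/em 484 nm, 0 h background subtracted, normalized to inhibitor-free control.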

[4] = Inhibition of amyloid beta (1 to 40) after 140 hrs by thioflavin-T assay; outline: as §2

Structure (SMILES) | inhibition [1] | Activity [2] | Activity [3] | Activity [4]
CCOC(=O)[C@](O)(c1c[nH]c2ccc(Cl)cc12)C(F)(F)F | 60% | Active | Active | Active
CCOC(=O)[C@@](O)(c1c[nH]c2ccc(Br)cc12)C(F)(F)F |  | Active | Active | Active
CCOC(=O)[C@@](O)(c1c[nH]c2ccc(Cl)cc12)C(F)(F)F | 60% | Active | Active | Active
CCOC(=O)[C@@](O)(c1c[nH]c2ccc(I)cc12)C(F)(F)F |  | Active | Active | Active
CCOC(=O)[C@](O)(c1c[nH]c2ccc(I)cc12)C(F)(F)F |  | Active | Active | Active
CCOC(=O)[C@](O)(c1c[nH]c2ccc(Br)cc12)C(F)(F)F | 60% | Active | Active | Active
